ChEMBL document CHEMBL4765251, “Efficient identification of novel anti-glioma lead compounds by machine learning models” (Eur J Med Chem, 2020)
Activity calls are given as the source filed them. No cut-off for these calls is given here.

Tests used:
[1] = tested on: C6; test: Antiproliferative activity against rat C6 cells assessed as cell growth inhibition measured after 72 hrs by SRB assay; type: functional, cell-based; conditions: C6, 72 h
[2] = tested on: U-251; test: Antiproliferative activity against human U251MG cells assessed as cell growth inhibition measured after 72 hrs by SRB assay; type: functional, cell-based; conditions: U-251, 72 h
[3] = tested on: GL261; test: Antitumor activity against C57BL/6 mouse GL261 cells xenografted in C57BL/6 mouse assessed as reduction in tumor volume at 20 mg/kg, po administered via gavage once daily for 10 days starting from 7 days post tumor cell inoculation and measured on day 17; type: functional, organism-based; conditions: dose 20.0 mg/kg/day, time 10.0 day
[4] = tested on: GL261; test: Antitumor activity against C57BL/6 mouse GL261 cells xenografted in C57BL/6 mouse assessed as reduction in tumor volume at 20 mg/kg, ip administered once daily for 10 days starting from 7 days post tumor cell inoculation and measured on day 17; type: functional, organism-based; conditions: dose 20.0 mg/kg/day, time 10.0 day
[5] = tested on: Astrocyte; test: Cytotoxicity against Wistar rat astrocytes assessed as cell growth inhibition at 100 uM measured after 72 hrs by SRB assay; type: cell-based
[6] = tested on: U-87 MG; test: Antiproliferative activity against human U87MG cells assessed as cell growth inhibition measured after 72 hrs by SRB assay; type: functional, cell-based, U-87MG ATCC
In short: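 U87MG human glioma cells grown in DMEM with 10% FBS at 37 °C, used up to 30 passages and treated at 40-50% confluence. Exposed to 0.1-100 µM for 72 h, with DMSO at most 0.1% final. TCA-fixed, stained with SRB, dye solubilized in Tris pH 10.5, read at 510 nm, expressed as % of DMSO controls. Mean ± SD of three independent assays.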

[7] = Selectivity index, ratio of CC50 for Wistar rat astrocytes to EC50 for human U-251 MG cells
In short: (§1)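 Selectivity index is astrocyte CC50 divided by the glioma-line EC50, both from 72 h SRB assays. No index is given when astrocyte cytotoxicity could not be calculated at the highest concentration tested.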

[8] = Toxicity in C57BL/6 mouse xenografted with C57BL/6 mouse GL261 cells assessed as body weight at 100 mg/kg, po administered via gavage once daily for 10 days starting from 7 days post tumor cell inoculation; type: organism-based; conditions: in vivo, 240 h, dose 100 mg/kg/day, time 10 day
In short: (§2)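 Orthotopic model: 5x10^4 GL261 cells in 2 µL serum-free DMEM injected into the right hemisphere of 60-day-old male and female C57BL/6 mice (17-25 g) under ketamine/xylazine. Treatment began 7 days later, n=9 per group. Compound was given in 0.9% saline with 10% DMSO and 0.3% Tween-80, as 100 µL ip or 200 µL by gavage. Body weight change (final minus initial) and mortality were monitored.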

[9] = Hematological toxicity in C57BL/6 mouse xenografted with C57BL/6 mouse GL261 cells assessed as hematocrit level in blood at 100 mg/kg, po or ip administered once daily for 10 days starting from 7 days post tumor cell inoculation and measured on day 17 (reference value: 44.5 +/- 1.8%); type: organism-based; conditions: in vivo, 240 h, dose 100 mg/kg/day, time 10 day
[10] = Nephrotoxicity in C57BL/6 mouse xenografted with C57BL/6 mouse GL261 cells assessed as serum creatinine level at 100 mg/kg, po or ip administered once daily for 10 days starting from 7 days post tumor cell inoculation and measured on day 17 (reference value: 0.4 +/- 0.3 mg/dl); type: toxicity, organism-based; conditions: in vivo, 240 h, dose 100 mg/kg/day, time 10 day
[11] = Toxicity in C57BL/6 mouse xenografted with C57BL/6 mouse GL261 cells at 100 mg/kg, po administered via gavage once daily for 10 days starting from 7 days post tumor cell inoculation; type: organism-based; conditions: in vivo, 240 h, dose 100 mg/kg/day, time 10 day; in short: as §2
[12] = species on record: Rattus norvegicus; test: (§3) Inhibition of TrxR in rat liver assessed as reduction in TNB formation using DTNB and NADPH as substrate preincubated with enzyme for 15 mins followed by NADPH addition by absorbance based analysis; type: tissue-based
In short: (§4)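 TrxR activity was measured at 37 °C in 100 mM potassium phosphate pH 7.0 with 2 mg/mL DTNB and 0.01 mg/mL enzyme. Enzyme was preincubated for 15 min with compound or DMSO, then the reaction was started with 0.2 mg/mL NADPH. TNB formation was followed at 412 nm (ε 13.6 mM-1 cm-1). Assays were run in duplicate, with enzyme-free blanks subtracted.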

[13] = as §3; type: tissue-based; in short: as §4
[14] = Cytotoxicity against Wistar rat astrocytes assessed as cell growth inhibition measured after 72 hrs by SRB assay; type: cell-based, Astrocyte
In short: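 Primary astrocytes taken from the cortex of 2-day-old Wistar rats by mechanical dissociation, grown on poly-L-lysine in high-glucose DMEM and treated at 90% confluence (12-15 days). Exposed to 0.1-100 µM for 72 h, then SRB assay with absorbance read at 510 nm against DMSO controls. Mean ± SD of three independent assays.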

[15] = tested on: GL261; test: Antitumor activity against C57BL/6 mouse GL261 cells xenografted in C57BL/6 mouse assessed as reduction in tumor volume at 10 to 100 mg/kg, po administered via gavage once daily for 10 days starting from 7 days post tumor cell inoculation and measured on day 17; type: functional, organism-based; conditions: dose 10-100 mg/kg/day, time 10.0 day
In short: (§5)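 GL261 cells (5x10^4 in 2 µL DMEM) were injected into the right hemisphere of 60-day-old male and female C57BL/6 mice (17-25 g) under ketamine/xylazine. From day 7, mice received compound once daily for 10 days (n=9 per group), by gavage (200 µL) or ip (100 µL). Vehicle was 0.9% saline with 10% DMSO and 0.3% Tween-80. Tumor volume was taken as the summed segmented areas of three H&E coronal sections.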

[16] = Toxicity in C57BL/6 mouse xenografted with C57BL/6 mouse GL261 cells assessed as mortality at 100 mg/kg, po administered via gavage once daily for 10 days starting from 7 days post tumor cell inoculation; type: organism-based; conditions: in vivo, 240 h, dose 100 mg/kg/day, time 10 day; in short: as §2
[17] = tested on: C6; test: Antiproliferative activity against rat C6 cells assessed as cell growth inhibition preincubated with NAC for 1 hr prior to compound challenge and measured after 72 hrs by SRB assay; type: functional, cell-based
In short: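 C6 cells were pretreated with 2 mM N-acetylcysteine for 1 h, then exposed to compound for 72 h. Viability was measured by SRB assay relative to DMSO-treated controls. Auranofin served as the reference thiol-reactive control.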

[18] = Hepatotoxicity in C57BL/6 mouse xenografted with C57BL/6 mouse GL261 cells assessed as serum ALT level at 100 mg/kg, po or ip administered once daily for 10 days starting from 7 days post tumor cell inoculation and measured on day 17 (reference value: 7.6 +/- 4.2 U/L); type: toxicity, organism-based; conditions: in vivo, 240 h, dose 100 mg/kg/day, time 10 day
[19] = Hematological toxicity in C57BL/6 mouse xenografted with C57BL/6 mouse GL261 cells assessed as WBC level in blood at 100 mg/kg, po or ip administered once daily for 10 days starting from 7 days post tumor cell inoculation and measured on day 17 (reference value: 8.6 +/- 1.6x10^3/uL); type: organism-based; conditions: in vivo, 240 h, dose 100 mg/kg/day, time 10 day
[20] = species on record: Rattus norvegicus; test: Inhibition of TrxR in rat liver assessed as reduction in TNB formation using DTNB and NADPH as substrate at 100 uM preincubated with enzyme for 15 mins followed by NADPH addition by absorbance based analysis; type: tissue-based; in short: as §4
[21] = Selectivity index, ratio of CC50 for Wistar rat astrocytes to EC50 for rat C6 cells; in short: as §1
[22] = Hepatotoxicity in C57BL/6 mouse xenografted with C57BL/6 mouse GL261 cells assessed as serum ALP level at 100 mg/kg, po or ip administered once daily for 10 days starting from 7 days post tumor cell inoculation and measured on day 17 (reference value: 19.1 +/- 8.9 U/L); type: toxicity, organism-based; conditions: in vivo, 240 h, dose 100 mg/kg/day, time 10 day
[23] = Selectivity index, ratio of CC50 for Wistar rat astrocytes to EC50 for human U87MG cells; in short: as §1
[24] = Toxicity in C57BL/6 mouse xenografted with C57BL/6 mouse GL261 cells assessed as body weight at 100 mg/kg, ip administered once daily for 10 days starting from 7 days post tumor cell inoculation; type: organism-based; conditions: in vivo, 240 h, dose 100 mg/kg/day, time 10 day; in short: as §2
[25] = Hematological toxicity in C57BL/6 mouse xenografted with C57BL/6 mouse GL261 cells assessed as blood glucose level at 100 mg/kg, po or ip administered once daily for 10 days starting from 7 days post tumor cell inoculation and measured on day 17 (reference value: 108 +/- 13 mg/dl); type: organism-based; conditions: in vivo, 240 h, dose 100 mg/kg/day, time 10 day
[26] = tested on: C6; test: Antiproliferative activity against rat C6 cells assessed as cell growth inhibition measured after 72 hrs in presence of 0.0001 to 0.001% Triton X-100 by SRB assay; type: functional, cell-based
In short: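 Rat C6 glioma cells were incubated for 72 h in medium with no detergent or with 0.0001% or 0.001% Triton X-100, as a check for aggregation-based cytotoxicity. Viability was read by SRB assay and an EC50 was derived from concentration-response curves. Mean ± SD of three independent assays.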

[27] = Toxicity in C57BL/6 mouse xenografted with C57BL/6 mouse GL261 cells assessed as mortality at 100 mg/kg, ip administered once daily for 10 days starting from 7 days post tumor cell inoculation; type: organism-based; conditions: in vivo, 240 h, dose 100 mg/kg/day, time 10 day; in short: as §2
[28] = Toxicity in C57BL/6 mouse xenografted with C57BL/6 mouse GL261 cells at 100 mg/kg, ip administered once daily for 10 days starting from 7 days post tumor cell inoculation; type: organism-based; conditions: in vivo, 240 h, dose 100 mg/kg/day, time 10 day; in short: as §2
[29] = Antitumor activity against C57BL/6 mouse GL261 cells xenografted in C57BL/6 mouse assessed as reduction in tumor volume at 100 mg/kg, ip administered once daily for 10 days starting from 7 days post tumor cell inoculation and measured on day 17; type: functional; conditions: C57BL/6, GL261, ip, 240 h, time 10 day; in short: as §5

Structure (SMILES)	EC50 [1] [µM]	EC50 [2] [µM]	EC50 [6] [µM]	Ratio CC50/EC50 [7]	Activity [8]	Activity [9] [%]	Activity [10] [mg/dL]	Activity [11]	CC50 at 72 h [14] [µM]	Activity [15]	Activity [16]	Activity [17]	Activity [18] [U/L]	Activity [19]	inhibition [20] [%]	Ratio CC50/EC50 [21]	Activity [22] [U/L]	Ratio CC50/EC50 [23]	Activity [24]	Activity [25] [mg/dL]	also measured
Cn1nnc2c(C(N)=O)ncn2c1=O [TEMOZOLOMIDE]	60.5	> 200	> 200	–	–	–	–	–	–	–	–	–	–	–	–	–	–	–	–	–	Activity [3]: inactive; Activity [4]: Active; Activity [5]: Non-Toxic
CCCCc1ccc(C(=O)/C=C/c2ccc([N+](=O)[O-])o2)cc1	1.7	3.9	5.8	10.6	Non-Toxic	45.5	0.3	Non-Toxic	41.2	inactive	Non-Toxic	inactive	19.8	9.5 10^3 /uL	80.7	24.2	22.2	7.1	Non-Toxic	94	inhibition [12]: Dose-dependent effect; IC50 [13]: 25 µM; Activity [26]: Active; Activity [27]: Non-Toxic; Activity [28]: Non-Toxic
Cc1cccc(C(=O)/C=C/c2ccc([N+](=O)[O-])o2)c1	2.1	2.3	3.3	22.7	Non-Toxic	46	0.4	Non-Toxic	52.2	inactive	Non-Toxic	inactive	6.2	8.4 10^3 /uL	95.2	24.8	20.3	15.8	Non-Toxic	108	inhibition [12]: Dose-dependent effect; IC50 [13]: 25 µM; Activity [26]: Active; inhibition in vivo at 100 mg/kg/day [29]: 43.8%; Activity [27]: Non-Toxic; Activity [28]: Non-Toxic
O=C(/C=C/c1ccc([N+](=O)[O-])o1)c1cccc(Br)c1	1.4	5.8	6.8	6.1	Non-Toxic	45.3	0.5	Non-Toxic	35.6	inactive	Non-Toxic	inactive	9.9	9.2 10^3 /uL	78.7	25.4	20.6	5.2	Non-Toxic	109	Activity [26]: Active; inhibition in vivo at 100 mg/kg/day [29]: 41.3%; Activity [27]: Non-Toxic; Activity [28]: Non-Toxic
O=C(/C=C/c1ccc([N+](=O)[O-])o1)c1ccc(N2CCNCC2)cc1	1.5	16.7	4.9	2.6	–	–	–	–	44.3	–	–	–	–	–	0	29.5	–	9	–	–	–
